Data taken from ChEMBL document CHEMBL1255566, “Rigid analogues of the α2-adrenergic blocker atipamezole: small changes, big consequences” (J Med Chem, 2010).

Columns and labels:
[1] = target: T1, Alpha-1B adrenergic receptor (Homo sapiens, UniProt P35368); assay: Displacement of [3H]-prazosin from human adrenergic alpha-1b receptor expressed in CHO cells after 120 mins by liquid scintillation counting; format: cell-based
T1 sequence (P35368 whole entry): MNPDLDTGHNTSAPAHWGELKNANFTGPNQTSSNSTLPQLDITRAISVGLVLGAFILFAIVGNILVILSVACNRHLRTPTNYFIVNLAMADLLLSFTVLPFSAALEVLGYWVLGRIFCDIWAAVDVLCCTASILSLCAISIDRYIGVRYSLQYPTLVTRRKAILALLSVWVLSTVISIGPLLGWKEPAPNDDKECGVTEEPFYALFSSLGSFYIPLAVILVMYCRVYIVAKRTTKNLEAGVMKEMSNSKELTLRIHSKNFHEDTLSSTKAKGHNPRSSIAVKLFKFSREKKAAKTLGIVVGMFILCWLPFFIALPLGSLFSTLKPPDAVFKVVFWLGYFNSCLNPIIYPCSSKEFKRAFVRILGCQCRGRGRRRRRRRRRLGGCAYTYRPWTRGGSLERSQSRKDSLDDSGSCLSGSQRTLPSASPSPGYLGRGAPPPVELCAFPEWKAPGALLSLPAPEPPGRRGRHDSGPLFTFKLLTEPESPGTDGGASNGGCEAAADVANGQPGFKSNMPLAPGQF
Outline: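 Competition binding at human α1b receptors stably expressed in CHO cells. Affinity values are means ± SEM of at least two experiments, each in duplicate.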

[2] = target: T2, Alpha-2A adrenergic receptor (Homo sapiens, UniProt P08913); assay: Displacement of [3H]-RX821002 from human adrenergic alpha2A receptor expressed in rat C6 cells after 120 mins by liquid scintillation counting; format: cell-based
T2 sequence (P08913 whole entry): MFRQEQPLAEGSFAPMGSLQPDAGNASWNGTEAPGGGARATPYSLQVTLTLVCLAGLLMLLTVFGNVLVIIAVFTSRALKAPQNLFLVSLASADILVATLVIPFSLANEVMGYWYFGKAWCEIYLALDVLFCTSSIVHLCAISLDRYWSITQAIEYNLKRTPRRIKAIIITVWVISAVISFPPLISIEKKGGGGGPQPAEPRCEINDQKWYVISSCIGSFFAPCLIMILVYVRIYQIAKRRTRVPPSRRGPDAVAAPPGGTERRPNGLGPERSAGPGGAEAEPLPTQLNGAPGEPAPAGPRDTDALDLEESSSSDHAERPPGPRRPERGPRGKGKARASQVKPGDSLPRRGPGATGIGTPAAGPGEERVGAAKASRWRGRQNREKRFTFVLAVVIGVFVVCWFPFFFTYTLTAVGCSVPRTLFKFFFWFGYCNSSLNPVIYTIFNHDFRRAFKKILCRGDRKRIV
Outline: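 Competition binding at human α2A receptors expressed in C6 glial cells. Affinity values are means ± SEM of at least two experiments, each in duplicate.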

[3] = target: T3, Alpha-2C adrenergic receptor (Homo sapiens, UniProt P18825); assay: Displacement of [3H]-RX821002 from human adrenergic Alpha-2C receptor expressed in rat C6 cells after 120 mins by liquid scintillation counting; format: cell-based
T3 sequence (P18825 whole entry): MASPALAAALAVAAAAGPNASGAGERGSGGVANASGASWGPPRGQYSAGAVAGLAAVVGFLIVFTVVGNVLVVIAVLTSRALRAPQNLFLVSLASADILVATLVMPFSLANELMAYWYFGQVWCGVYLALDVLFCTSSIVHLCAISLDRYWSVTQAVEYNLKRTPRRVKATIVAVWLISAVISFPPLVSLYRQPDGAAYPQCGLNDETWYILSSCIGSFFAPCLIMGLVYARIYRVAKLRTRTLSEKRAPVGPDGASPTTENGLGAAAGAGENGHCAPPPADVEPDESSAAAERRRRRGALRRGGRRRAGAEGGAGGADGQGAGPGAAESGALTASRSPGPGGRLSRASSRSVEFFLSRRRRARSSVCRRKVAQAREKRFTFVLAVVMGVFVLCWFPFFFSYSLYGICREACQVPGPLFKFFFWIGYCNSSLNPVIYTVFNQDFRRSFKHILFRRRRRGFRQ

[4] = target: T4, Alpha-2B adrenergic receptor (Homo sapiens, UniProt P18089); assay: Displacement of [3H]-RX821002 from human adrenergic alpha2B receptor expressed in rat C6 cells after 120 mins by liquid scintillation counting; format: cell-based
T4 sequence (P18089 whole entry): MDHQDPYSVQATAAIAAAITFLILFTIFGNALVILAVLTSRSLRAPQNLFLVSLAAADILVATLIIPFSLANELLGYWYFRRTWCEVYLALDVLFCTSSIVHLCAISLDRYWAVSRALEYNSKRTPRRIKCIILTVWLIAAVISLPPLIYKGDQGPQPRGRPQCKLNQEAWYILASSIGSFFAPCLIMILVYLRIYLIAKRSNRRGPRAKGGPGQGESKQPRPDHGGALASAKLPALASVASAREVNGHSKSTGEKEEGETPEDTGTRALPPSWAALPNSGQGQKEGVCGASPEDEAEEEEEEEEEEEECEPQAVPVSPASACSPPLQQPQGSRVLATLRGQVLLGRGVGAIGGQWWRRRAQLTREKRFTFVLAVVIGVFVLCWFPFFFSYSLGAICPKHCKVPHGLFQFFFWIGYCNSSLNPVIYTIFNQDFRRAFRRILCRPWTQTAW

Mus musculus [5] = assay: Antihypothermic activity in po dosed NMRI mouse assessed as inhibition of guanabenz-induced hypothermia administered 35 mins before guanabenz challenge measured after 25 mins; format: functional
Outline: (§1)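 Mice got the compound by intraperitoneal injection or oral gavage before guanabenz challenge, and reversal of guanabenz-induced hypothermia was scored. Five animals were tested per dose. ED50 is the dose giving an inhibitory effect in 50% of guanabenz-treated animals, with 95% confidence limits.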

[6] = target: T5, Alpha-2A adrenergic receptor (Homo sapiens) (UniProt P08913); assay: Antagonist activity at human adrenergic alpha2A receptor expressed in CHO cells assessed as inhibition of adrenaline-induced [35S]GTPgammaS binding after 30 mins by scintillation counting; format: functional, cell-based
T5 sequence (whole entry): T2 sequence (P08913 whole entry)
Outline: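 Inhibition of adrenaline-stimulated [35S]GTPγS binding in CHO cells expressing human α2A receptors. Compounds were also run alone to check for any stimulation of [35S]GTPγS binding. Antagonist potency is reported as pKB, taken as the potency that inhibits 50% of adrenaline-induced binding.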

Mus musculus [7] = assay: Antihypothermic activity in ip dosed NMRI mouse assessed as inhibition of guanabenz-induced hypothermia administered 5 mins before guanabenz challenge measured after 25 mins; format: functional; outline: as §1
Mus musculus [8] = assay: Ratio of ED50 for santihypothermic activity in po dosed NMRI mouse to ED50 for antihypothermic activity in ip dosed NMRI mouse; format: functional
Outline: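 Guanabenz-induced hypothermia in mice, five animals per dose. ED50 (the dose inhibiting hypothermia in 50% of guanabenz-treated animals) was obtained after oral gavage and after intraperitoneal injection, and the ratio po/ip was then calculated.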

[9] = Mus musculus, NMRI, po, read-out: ED50
[10] = Mus musculus, NMRI, ip, read-out: ED50

SMILES | Ki [1] [nM] | Ki [2] [nM] | Ki [3] [nM] | Ki [4] [nM] | pKb [6] | ED50 (Mus musculus [5]; [9]) [mg/kg] | ED50 (Mus musculus [7]; [10]) [mg/kg] | Ratio ED50 (Mus musculus [8]) | ED50 (Mus musculus [5]) [mg/kg] | ED50 (Mus musculus [7]) [mg/kg]
CCC[C@H]1[C@@H]2c3ccccc3C[C@]12c1c[nH]cn1 | 3.55 | 0.407 | 0.437 | 0.347 | 9.24 | 0.33 | 0.1 | 3.3 | – | –
CO[C@@H]1c2ccccc2[C@H]2C[C@]21c1cnc[nH]1 (relative stereo) | 912 | 11.7 | 66.1 | 24 | – | – | – | – | – | –
CO[C@H]1c2ccccc2[C@H]2C[C@]21c1c[nH]cn1 (relative stereo) [listing 1 of 2 here] | 102 | 1.74 | 5.75 | 7.76 | – | – | – | 3.1 | 0.28 | 0.09
CCCO[C@H]1c2ccccc2[C@H]2C[C@]21c1cnc[nH]1 (relative stereo) | 11.5 | 3.98 | 1.55 | 6.46 | – | – | – | – | – | –
C[C@H]1c2ccccc2[C@H]2C[C@]21c1cnc[nH]1 (relative stereo) | 6.17 | 0.219 | 0.537 | 0.692 | – | – | – | – | – | –
CO[C@@H]1c2ccccc2[C@H]2C[C@]21c1c[nH]cn1 (relative stereo) | – | – | – | – | 6.9 | – | – | – | – | –
CO[C@H]1c2ccccc2[C@H]2C[C@]21c1c[nH]cn1 (relative stereo) [listing 2 of 2 here] | – | – | – | – | 8.28 | – | – | – | – | –
CO[C@H]1c2ccccc2[C@H]2C[C@]21c1c[nH]cn1 (stereo in doubt; (+)-3) [listing 1 of 2 here] | 63.1 | 0.562 | 1.95 | 2.82 | – | – | – | 2.3 | 0.07 | 0.03
CO[C@H]1c2ccccc2[C@H]2C[C@]21c1c[nH]cn1 (stereo in doubt; (+)-3) [listing 2 of 2 here] | – | – | – | – | 8.54 | – | – | – | – | –
CO[C@H]1c2ccccc2[C@H]2C[C@]21c1c[nH]cn1 (stereo in doubt; (-)-3) [listing 1 of 2 here] | 1780 | 55 | 195 | 145 | – | – | – | – | – | –
CO[C@H]1c2ccccc2[C@H]2C[C@]21c1c[nH]cn1 (stereo in doubt; (-)-3) [listing 2 of 2 here] | – | – | – | – | 6.44 | – | – | – | – | –
CCC1(c2cnc[nH]2)Cc2ccccc2C1 [ATIPAMEZOLE] | 1950 | 1.86 | 4.17 | 2.24 | – | – | – | – | – | –

The next lines start with results.

Ki [1] [nM] | Ki [2] [nM] | Ki [3] [nM] | Ki [4] [nM] | pKb [6] | SMILES | ED50 (Mus musculus [5]; [9]) [mg/kg] | ED50 (Mus musculus [7]; [10]) [mg/kg] | Ratio ED50 (Mus musculus [8]) | ED50 (Mus musculus [5]) [mg/kg] | ED50 (Mus musculus [7]) [mg/kg]
16.6 | 0.138 | 0.17 | 0.182 | – | CC[C@H]1[C@@H]2c3ccccc3C[C@]12c1c[nH]cn1 | – | – | – | – | –
33.1 | 0.174 | 0.295 | 0.204 | 9.67 | C[C@H]1[C@@H]2c3ccccc3C[C@]12c1c[nH]cn1 | 0.19 | 0.06 | 3.2 | – | –
8.91 | 0.851 | 1.48 | 2.29 | 8.7 | CCC[C@H]1c2ccccc2[C@H]2C[C@]21c1c[nH]cn1 (relative stereo) | 0.12 | 0.1 | 1.2 | – | –
– | – | – | – | 8.16 | CCCO[C@H]1c2ccccc2[C@H]2C[C@]21c1c[nH]cn1 (relative stereo) | 0.12 | 0.29 | 0.4 | – | –
316 | 45.7 | 89.1 | 11.7 | 6.88 | CC(C)O[C@H]1c2ccccc2[C@H]2C[C@]21c1c[nH]cn1 (relative stereo) | – | – | – | – | –
– | – | – | – | 9.54 | C[C@H]1c2ccccc2[C@H]2C[C@]21c1c[nH]cn1 (relative stereo) | 0.009 | 0.006 | 1.5 | – | –
1.32 | 0.0692 | 0.178 | 0.115 | – | c1ccc2c(c1)C[C@]1(c3c[nH]cn3)C[C@H]21 (stereo in doubt; 1) [listing 1 of 2 here] | – | – | 4 | 0.12 | 0.03
– | – | – | – | 9.78 | c1ccc2c(c1)C[C@]1(c3c[nH]cn3)C[C@H]21 (stereo in doubt; 1) [listing 2 of 2 here] | – | – | – | – | –
14.8 | 0.603 | 2.69 | 3.72 | – | c1ccc2c(c1)[C@H]1C[C@@]1(c1c[nH]cn1)C21CC1 (stereo in doubt; 10) [listing 1 of 2 here] | – | – | 3.7 | – | 0.06
– | – | – | – | 9.05 | c1ccc2c(c1)[C@H]1C[C@@]1(c1c[nH]cn1)C21CC1 (stereo in doubt; 10) [listing 2 of 2 here] | – | – | – | – | –
18.2 | 0.331 | 2.14 | 1.91 | – | c1ccc2c(c1)[C@H]1C[C@@]1(c1c[nH]cn1)C21CC1 (stereo in doubt; (+)-10) [listing 1 of 2 here] | – | – | 2.8 | 0.22 | 0.08
– | – | – | – | 8.88 | c1ccc2c(c1)[C@H]1C[C@@]1(c1c[nH]cn1)C21CC1 (stereo in doubt; (+)-10) [listing 2 of 2 here] | – | – | – | – | –
1.05 | 0.0282 | 0.129 | 0.11 | – | c1ccc2c(c1)C[C@]1(c3c[nH]cn3)C[C@H]21 (stereo in doubt; (-)-1) [listing 1 of 2 here] | – | – | 5 | 0.04 | 0.008
– | – | – | – | 10.2 | c1ccc2c(c1)C[C@]1(c3c[nH]cn3)C[C@H]21 (stereo in doubt; (-)-1) [listing 2 of 2 here] | – | – | – | – | –
97.7 | 3.89 | 20.4 | 6.76 | – | c1ccc2c(c1)[C@H]1C[C@@]1(c1c[nH]cn1)C21CC1 (stereo in doubt; (-)-10) [listing 1 of 2 here] | – | – | 10.4 | 1.87 | 0.18
– | – | – | – | 7.75 | c1ccc2c(c1)[C@H]1C[C@@]1(c1c[nH]cn1)C21CC1 (stereo in doubt; (-)-10) [listing 2 of 2 here] | – | – | – | – | –
